# Test results: ChEMBL document CHEMBL4406801, “Novel Human Aminopeptidase N Inhibitors: Discovery and Optimization of Subsite Binding Interactions” (J Med Chem, 2019)
# Activity calls are given as the source filed them. The calls are words filed in the database; no cut-off is given here.
# Tests used:
# Aminopeptidase N [1] = biological target: T1, Aminopeptidase N (Homo sapiens, UniProt P15144); experiment: Inhibition of soluble human APN ectodomain stably expressed in HEK293 GnTI(-) cells using H-Leu-NHMec as substrate preincubated for 10 mins followed by substrate addition and measured for 1 hr by spectrofluorimetric method; conditions: read-out: Ki(app)
# T1 sequence (P15144 whole entry, the tested form may be a part): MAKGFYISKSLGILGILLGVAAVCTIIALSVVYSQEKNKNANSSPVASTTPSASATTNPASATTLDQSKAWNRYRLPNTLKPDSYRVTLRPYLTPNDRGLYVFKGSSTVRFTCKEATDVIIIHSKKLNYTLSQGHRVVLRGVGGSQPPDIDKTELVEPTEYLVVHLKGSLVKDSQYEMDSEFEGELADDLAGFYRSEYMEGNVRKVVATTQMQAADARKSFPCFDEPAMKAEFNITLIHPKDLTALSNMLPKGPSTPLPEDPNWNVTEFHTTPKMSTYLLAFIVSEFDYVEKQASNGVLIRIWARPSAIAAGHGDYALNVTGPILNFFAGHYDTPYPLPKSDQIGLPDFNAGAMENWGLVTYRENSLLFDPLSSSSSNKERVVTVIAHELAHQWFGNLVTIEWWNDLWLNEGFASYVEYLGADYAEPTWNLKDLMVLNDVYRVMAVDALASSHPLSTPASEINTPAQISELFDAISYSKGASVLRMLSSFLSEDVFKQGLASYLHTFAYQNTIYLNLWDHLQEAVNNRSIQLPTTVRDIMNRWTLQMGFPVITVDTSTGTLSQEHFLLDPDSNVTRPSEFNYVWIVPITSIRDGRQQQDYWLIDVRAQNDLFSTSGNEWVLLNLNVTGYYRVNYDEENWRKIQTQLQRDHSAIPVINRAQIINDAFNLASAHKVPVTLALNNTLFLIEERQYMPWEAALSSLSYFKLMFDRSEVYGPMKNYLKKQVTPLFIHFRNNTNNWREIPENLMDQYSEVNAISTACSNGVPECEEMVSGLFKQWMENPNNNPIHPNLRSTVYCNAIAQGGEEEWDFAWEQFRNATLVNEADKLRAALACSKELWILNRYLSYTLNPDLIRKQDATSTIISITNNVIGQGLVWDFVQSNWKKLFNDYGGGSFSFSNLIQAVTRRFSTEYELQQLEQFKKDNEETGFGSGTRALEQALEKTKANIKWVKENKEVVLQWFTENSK
# [2] = Inhibition of Plasmodium falciparum M1 aminopeptidase; conditions: read-out: Ki(app)
# [3] = biological target: 72 kDa type IV collagenase (Homo sapiens, UniProt P08253); experiment: Inhibition of MMP2 (unknown origin) using QF-24 as substrate preincubated for 1 hr followed by substrate addition and measured at 1 min interval for 1 hr by fluorescence assay
# Chain of 72 kDa type IV collagenase (P08253 whole entry): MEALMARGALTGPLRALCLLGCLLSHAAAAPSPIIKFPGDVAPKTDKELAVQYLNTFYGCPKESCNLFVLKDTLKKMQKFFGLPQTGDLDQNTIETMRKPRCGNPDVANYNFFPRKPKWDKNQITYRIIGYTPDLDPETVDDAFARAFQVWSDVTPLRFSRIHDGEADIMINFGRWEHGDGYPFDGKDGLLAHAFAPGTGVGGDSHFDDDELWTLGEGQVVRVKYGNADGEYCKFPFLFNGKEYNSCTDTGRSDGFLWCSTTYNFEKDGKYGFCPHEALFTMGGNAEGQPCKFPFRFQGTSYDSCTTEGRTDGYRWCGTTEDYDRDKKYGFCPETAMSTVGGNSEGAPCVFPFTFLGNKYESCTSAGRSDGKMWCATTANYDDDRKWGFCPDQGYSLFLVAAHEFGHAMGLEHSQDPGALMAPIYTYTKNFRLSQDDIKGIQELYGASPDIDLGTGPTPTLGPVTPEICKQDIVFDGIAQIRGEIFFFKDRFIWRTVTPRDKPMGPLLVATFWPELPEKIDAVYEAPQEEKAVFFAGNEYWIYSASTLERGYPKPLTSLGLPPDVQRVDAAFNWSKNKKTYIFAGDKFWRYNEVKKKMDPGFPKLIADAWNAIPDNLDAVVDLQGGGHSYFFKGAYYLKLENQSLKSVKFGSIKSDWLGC
# [4] = biological target: Matrix metalloproteinase-9 (Homo sapiens, UniProt P14780); experiment: Inhibition of MMP9 (unknown origin) using QF-24 as substrate preincubated for 1 hr followed by substrate addition and measured at 1 min interval for 1 hr by fluorescence assay
# Chain of Matrix metalloproteinase-9 (P14780 whole entry): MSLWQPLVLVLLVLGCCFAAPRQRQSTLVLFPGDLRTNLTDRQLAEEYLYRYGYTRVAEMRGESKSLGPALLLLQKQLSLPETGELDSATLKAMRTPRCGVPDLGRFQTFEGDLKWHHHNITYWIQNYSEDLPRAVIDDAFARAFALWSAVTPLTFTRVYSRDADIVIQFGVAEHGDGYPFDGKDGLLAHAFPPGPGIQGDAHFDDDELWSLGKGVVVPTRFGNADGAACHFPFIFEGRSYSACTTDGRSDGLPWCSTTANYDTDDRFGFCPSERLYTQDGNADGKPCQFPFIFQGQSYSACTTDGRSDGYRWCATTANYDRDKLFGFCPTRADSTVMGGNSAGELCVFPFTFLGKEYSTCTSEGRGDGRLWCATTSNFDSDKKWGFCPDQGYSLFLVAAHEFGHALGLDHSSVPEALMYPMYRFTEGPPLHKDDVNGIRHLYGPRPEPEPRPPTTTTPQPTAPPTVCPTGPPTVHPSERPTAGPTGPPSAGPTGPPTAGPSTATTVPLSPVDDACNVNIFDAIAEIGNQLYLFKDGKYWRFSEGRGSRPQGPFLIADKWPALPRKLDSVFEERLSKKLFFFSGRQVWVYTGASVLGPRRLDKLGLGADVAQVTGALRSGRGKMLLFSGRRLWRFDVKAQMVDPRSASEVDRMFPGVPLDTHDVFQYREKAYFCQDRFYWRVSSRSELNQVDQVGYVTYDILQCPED
# [5] = biological target: Neutrophil collagenase (Homo sapiens) (UniProt P22894); experiment: Inhibition of MMP8 (unknown origin) using QF-24 as substrate preincubated for 1 hr followed by substrate addition and measured at 1 min interval for 1 hr by fluorescence assay
# Chain of Neutrophil collagenase (Homo sapiens) (P22894 101-467 limits assumed): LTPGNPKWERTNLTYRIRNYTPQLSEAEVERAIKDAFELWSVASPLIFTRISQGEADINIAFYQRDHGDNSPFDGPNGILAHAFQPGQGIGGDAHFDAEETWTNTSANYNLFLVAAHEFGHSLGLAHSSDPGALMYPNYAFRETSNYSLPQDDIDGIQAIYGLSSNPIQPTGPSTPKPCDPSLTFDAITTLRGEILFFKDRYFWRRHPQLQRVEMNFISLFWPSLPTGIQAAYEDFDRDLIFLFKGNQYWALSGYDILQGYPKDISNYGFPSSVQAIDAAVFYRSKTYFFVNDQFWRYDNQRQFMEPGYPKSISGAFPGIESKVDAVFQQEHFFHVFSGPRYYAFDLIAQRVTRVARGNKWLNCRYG
# [6] = biological target: T2, Matrilysin (Homo sapiens) (UniProt P09237); experiment: Inhibition of MMP7 (unknown origin) using QF-24 as substrate preincubated for 1 hr followed by substrate addition and measured at 1 min interval for 1 hr by fluorescence assay
# T2 sequence (whole entry): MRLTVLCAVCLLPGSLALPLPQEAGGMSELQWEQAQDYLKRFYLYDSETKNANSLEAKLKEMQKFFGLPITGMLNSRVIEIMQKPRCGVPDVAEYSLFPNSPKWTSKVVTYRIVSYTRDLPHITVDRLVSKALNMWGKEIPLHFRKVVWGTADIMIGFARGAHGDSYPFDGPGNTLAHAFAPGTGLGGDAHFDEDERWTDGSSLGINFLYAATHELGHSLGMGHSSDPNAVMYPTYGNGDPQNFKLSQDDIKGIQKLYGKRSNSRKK
# [7] = Solubility of the compound in methanol; type: physicochemical
# [8] = Cytotoxicity against human AD293 cells measured after 72 hrs by celltitre-blue assay; type: cell-based
# [9] = Kinetic solubility of the compound in 0.01 M HCl at pH 2 after 30 mins by nephelometry; type: physicochemical; conditions: read-out: Kinetic_solubility
# In short: (§1)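 Kinetic solubility read by nephelometry under pH 2 (stomach-like) and pH 6.5 (upper fasted small intestine-like) conditions.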
# [10] = Kinetic solubility of the compound in phosphate buffer at pH 6.5 after 30 mins by nephelometry; type: physicochemical; conditions: read-out: Kinetic_solubility; in short: as §1
# [11] = Partition coefficient, log D of compound at pH 7.4 by HPLC analysis; type: physicochemical; conditions: octanol/water
# In short: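 LogD at pH 7.4 estimated by a chromatographic method.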
# [12] = Half life in mouse liver microsomes at 1 uM in presence of NADPH; type: ADME, Microsome
# [13] = Half life in human liver microsomes at 1 uM in presence of NADPH; type: ADME, Microsome
# [14] = Intrinsic clearance in mouse liver microsomes assessed per mg protein at 1 uM in presence of NADPH; type: ADME, Microsome; conditions: read-out: CLH
# [15] = Intrinsic clearance in human liver microsomes assessed per mg protein at 1 uM in presence of NADPH; type: ADME, Microsome; conditions: read-out: CLH
# [16] = Half life in Swiss mouse plasma at 1000 ng/ml by LC-MS analysis; type: ADME, cell-free
# [17] = Half life in human plasma at 1000 ng/ml by LC-MS analysis; type: ADME, cell-free
# Aminopeptidase N [18] = biological target: T1, Aminopeptidase N; experiment: Potency index, ratio of bestatin Ki(app) to test compound Ki(app) for soluble human APN ectodomain stably expressed in HEK293 GnTI(-) cells; type: cell-based
# Aminopeptidase N [19] = biological target: T1, Aminopeptidase N; experiment: Potency index, ratio of tosedostat Ki(app) to test compound Ki(app) for soluble human APN ectodomain stably expressed in HEK293 GnTI(-) cells; type: cell-based
smiles,measurement,setting,value
CC(C)C[C@@H](C(=O)N[C@H](C(=O)OC1CCCC1)c1ccccc1)[C@H](O)C(=O)NO [TOSEDOSTAT],Ki,Aminopeptidase N [1],1.18 µM
same,Ki,[2],6.15 µM
same,IC50,[3],0.19 µM
same,IC50,[4],1.5 µM
same,inhibition,[5],Active
same,inhibition,[6],Active
O=C(Cc1ccc(O)c(O)c1)NC(C(=O)NO)c1ccc(-c2cc(F)c(F)c(F)c2)cc1 (stereo not drawn),solubility,[7],Insoluble
O=C(Cc1ccc(O)c(F)c1)NC(C(=O)NO)c1ccc(-c2cc(F)c(F)c(F)c2)cc1 (stereo not drawn),solubility,[7],Insoluble
O=C(NO)C(NCc1ccc(F)c(O)c1)c1ccc(-c2cc(F)c(F)c(F)c2)cc1 (stereo not drawn),Ki,Aminopeptidase N [1],> 1000 µM
O=C(Cc1ccc(O)cc1)NC(C(=O)NO)c1ccc(-c2cc(F)c(F)c(F)c2)cc1 (stereo not drawn),solubility,[7],Insoluble
COC(=O)C(NC(=O)CC(=O)O)c1ccc(-c2cc(F)c(F)c(F)c2)cc1 (stereo not drawn),solubility,[7],Insoluble
O=C(Cc1ccc(F)c(O)c1)NC(C(=O)NO)c1ccc(-c2cc(F)c(F)c(F)c2)cc1 (stereo not drawn),solubility,[7],Insoluble
NS(=O)(=O)Nc1ccc(C(=O)NC(C(=O)NO)c2ccc(-c3cc(F)c(F)c(F)c3)cc2)cc1 (stereo not drawn),Ki,Aminopeptidase N [1],0.0082 µM
same,IC50,[3],2.1 µM
same,IC50,[4],> 100 µM
same,inhibition,[5],inactive
same,inhibition,[6],inactive
same,CC50 at 72 h,[8],149 µM
same,solubility kinetic at 0.5 h,[9],6.3 to 12.5 µg/mL
same,solubility kinetic at 0.5 h,[10],12.5 to 25 µg/mL
same,logD,[11],2.6
same,half-life at 1 µM,[12],> 4.17 h
same,half-life at 1 µM,[13],> 4.17 h
same,microsomal CLint at 1 µM,[14],< 7 µL/min/mg
same,microsomal CLint at 1 µM,[15],< 7 µL/min/mg
same,half-life at 1000 ng/ml,[16],> 17 h
same,half-life at 1000 ng/ml,[17],> 17 h
CS(=O)(=O)Nc1ccc(C(=O)NC(C(=O)NO)c2ccc(-c3cc(F)c(F)c(F)c3)cc2)cc1 (stereo not drawn),Ki,Aminopeptidase N [1],0.0045 µM
same,Ratio Ki(app),Aminopeptidase N [18],527
same,IC50,[3],1.3 µM
same,IC50,[4],> 100 µM
same,inhibition,[5],inactive
same,inhibition,[6],inactive
same,CC50 at 72 h,[8],41 µM
same,solubility kinetic at 0.5 h,[9],12.5 to 25 µg/mL
same,solubility kinetic at 0.5 h,[10],12.5 to 25 µg/mL
same,logD,[11],2.8
same,half-life at 1 µM,[12],> 4.17 h
same,half-life at 1 µM,[13],> 4.17 h
same,microsomal CLint at 1 µM,[14],< 7 µL/min/mg
same,microsomal CLint at 1 µM,[15],< 7 µL/min/mg
same,half-life at 1000 ng/ml,[16],> 17 h
same,half-life at 1000 ng/ml,[17],> 17 h
CNC(=O)[C@@H](NC(=O)[C@H](CC(C)C)[C@H](O)C(=O)NO)C(C)(C)C,inhibition,[5],Active
same,inhibition,[6],Active
O=C(NC(C(=O)NO)c1ccc(-c2cc(F)c(F)c(F)c2)cc1)c1ccc(O)c(O)c1 (stereo not drawn),solubility,[7],Insoluble
CC(C)C[C@H](NC(=O)[C@@H](O)[C@H](N)Cc1ccccc1)C(=O)O [UBENIMEX],Ki,[2],1.53 µM
CC(C)(C)C(=O)NC(C(=O)NO)c1ccc(-c2cc(F)c(F)c(F)c2)cc1 (stereo not drawn),Ki,Aminopeptidase N [1],0.118 µM
same,Ki,[2],0.331 µM
same,Ratio Ki(app),Aminopeptidase N [18],10 to 20
same,Ratio Ki(app),Aminopeptidase N [19],10 to 20
same,inhibition,[5],inactive
same,inhibition,[6],inactive
